One data set relates to SR. Nature of the data set: Cytotoxicity against human SR cells assessed as cell growth at 10^-5 M after 48 hrs by SRB assay. The following applies: read-out: Activity. The data set is classed as functional. Put shortly:
(§1)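 NCI-60 one-dose screen across nine tumour subpanels. Each agent added once at 10^-5 M, cultures incubated 48 h. Endpoint is sulforhodamine B protein staining read spectrophotometrically. Output is percent growth of treated cells relative to untreated controls.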

The test system of a further data set is RPMI-8226. The data set can be described thus: Cytotoxicity against human RPMI8226 cells assessed as cell growth at 10^-5 M after 48 hrs by SRB assay. It counts as functional. The following applies: RPMI-8226, 48 h, read-out: Activity. Put shortly: (§2)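 NCI 60-cell-line primary one-dose screen across nine tumour subpanels. Compound added at a single concentration of 10^-5 M and cultures incubated 48 h. Endpoint was sulforhodamine B protein staining read spectrophotometrically, with growth expressed as percent of untreated control cells.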

The subject of another data set is DU-145. The data set can be described thus: Cytotoxicity against human DU145 cells assessed as cell growth at 10^-5 M after 48 hrs by SRB assay. It counts as functional. The following applies: DU-145, 48 h, read-out: Activity. Put shortly: as §2
(In general: Sulforhodamine B stains cellular protein and so reports cell mass.)

The next data set deals with CAKI-1. The data set can be described thus: Cytotoxicity against human CAKI-1 cells assessed as cell growth at 10^-5 M after 48 hrs by SRB assay. It counts as functional. To be noted: CAKI-1, 48 h, read-out: Activity. The method, boiled down: as §2
Data set [1] has as its system Rattus norvegicus. The data set can be described thus: Gastrointestinal toxicity in albino rat assessed as histopathological analysis at 0.28 mmol/kg, po using haematoxylin and eosin staining by light microscopic analysis. It counts as organism-based. To be noted: in vivo. Put shortly:
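Adult male albino rats (120–140 g, Minia University), groups of four, fasted 24 h with water allowed. Oral dose 0.28 mmol/kg suspended in 0.5% aqueous CMC; vehicle-only controls. Gastric sections dewaxed, stained with haematoxylin 5–7 min, differentiated in 1% HCl/70% alcohol, counterstained with 1% eosin 10 min. Cleared in xylene, mounted, examined by light microscopy at ×400.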

The test system of a further data set is NCI-H322M. The data set can be described thus: Cytotoxicity against human NCI-H322M cells assessed as cell growth at 10^-5 M after 48 hrs by SRB assay. To be noted: read-out: Activity. The data set is classed as functional. Put shortly: as §2
The test system of a further data set is HCT-116. Nature of the data set: Cytotoxicity against human HCT116 cells assessed as cell growth at 10^-5 M after 48 hrs by SRB assay. It counts as functional. The following applies: HCT-116, 48 h, read-out: Activity. Put shortly: as §2
In data set [2] the test system is Rattus norvegicus. The data set can be described thus: Antiinflammatory activity in albino rat assessed as inhibition of carrageenan-induced paw edema at 0.28 mmol/kg, po after 3 hrs relative to control. The data set is classed as functional. The method, boiled down:
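Adult male albino rats (120–140 g), four per group, fasted 24 h with water allowed. Test agent suspended in 0.5% w/v aqueous CMC and given orally at 0.28 mmol/kg; controls received CMC alone. After 30 min, 0.1 mL fresh 1% carrageenan in saline was injected subplantar into the right hind paw and saline into the left. Paw thickness was measured by Vernier caliper; % inhibition = [(VR−VL)control − (VR−VL)treated]/(VR−VL)control ×100. Mean ± SEM, one-way ANOVA.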

The next data set concerns SF-295. Nature of the data set: Cytotoxicity against human SF295 cells assessed as cell growth at 10^-5 M after 48 hrs by SRB assay. The data set is classed as functional. To be noted: SF-295, 48 h, read-out: Activity. The method, boiled down: as §2
Another data set deals with A549. The data set can be described thus: Cytotoxicity against human A549 cells assessed as cell growth at 10^-5 M after 48 hrs by SRB assay. The following applies: A549, 48 h, read-out: Activity. It counts as functional. The method, boiled down: as §2
The next data set relates to SK-OV-3. The data set can be described thus: Cytotoxicity against human SKOV3 cells assessed as cell growth at 10^-5 M after 48 hrs by SRB assay. It counts as functional. To be noted: SK-OV-3, 48 h, read-out: Activity. The method, boiled down: as §1
For the next data set, the system named is Hs-578T. The data set can be described thus: Cytotoxicity against human Hs578T cells assessed as cell growth at 10^-5 M after 48 hrs by SRB assay. The data set is classed as functional. To be noted: read-out: Activity. The method, boiled down:
as §2

Another data set has as its system TK-10. The data set can be described thus: Cytotoxicity against human TK10 cells assessed as cell growth at 10^-5 M after 48 hrs by SRB assay. The data set is classed as functional. The following applies: TK-10, 48 h, read-out: Activity. Put shortly:
as §1

For data set [3], the system named is Rattus norvegicus. The data set can be described thus: Gastrointestinal toxicity in albino rat assessed as ulcer index at 0.28 mmol/kg, po (reference value: 0.60 +/- 0.05). The data set is classed as organism-based. The following applies: in vivo.

Broadly, the inhibition in vivo is the change of the read-out against control, counted positive when it falls. Regarding `CCn1c(SC/C(=N/O)c2ccccc2)nnc1-c1ccc(OC)c(OC)c1`, the growth at 10 µM with SR was determined as 95.4%; with RPMI-8226, 101%; with DU-145, 112%; in the data set on CAKI-1 it was 102%; with NCI-H322M it was 99.4%; in the data set with HCT-116, 108%. Also, the growth at 10 µM was found to be 146% with SF-295; 95.7% in the data set on A549; 96.4% with SK-OV-3; 92.6% with Hs-578T; 106% in the data set with TK-10. Moreover, in the data set with Rattus norvegicus [1], the Activity entry is “Non-toxic”. Moreover, the inhibition in vivo at 280 µmol/kg in the data set with Rattus norvegicus [2] was determined as 71%. Besides, in the data set with Rattus norvegicus [3], the UI was 1.58.

For the compound `O/N=C(/CSc1nnc(-c2ccccc2)n1-c1ccccc1)c1ccccc1`, the growth at 10 µM in the data set with SR turned out to be 92.8%; in the data set with RPMI-8226, 85.6%; with DU-145, 99.2%; in the data set with CAKI-1, 85.4%; with HCT-116, 92.3%; in the data set on SF-295 it was 88%. Moreover, the growth at 10 µM with A549 is 88.6%; with SK-OV-3, 103%; in the data set on Hs-578T it was 82.9%. In the data set with Rattus norvegicus [2], the inhibition in vivo at 280 µmol/kg came to 65%. Besides, the UI in the data set with Rattus norvegicus [3] amounted to 2.53.

As for `COc1ccc(-c2nnc(SC/C(=N/O)c3ccccc3)n2-c2ccccc2)cc1`, the growth at 10 µM is 75.9% in the data set on SR; 73.5% in the data set on RPMI-8226; 119% in the data set with DU-145; 96.5% in the data set on CAKI-1; 102% in the data set with NCI-H322M; 93.2% in the data set with HCT-116. For the same compound, the growth at 10 µM worked out at 89.5% in the data set with SF-295; 85% in the data set with A549; 111% in the data set with SK-OV-3; 107% in the data set on Hs-578T; 113% in the data set with TK-10. For the same compound, in the data set with Rattus norvegicus [2], the inhibition in vivo at 280 µmol/kg came out at 63%. In addition, the UI with Rattus norvegicus [3] amounted to 7.57.

On to `COc1ccc(-c2nnc(SC/C(=N/O)c3ccccc3)n2-c2ccccc2)cc1OC`, for which the growth at 10 µM with SR amounted to 85.1%; in the data set with RPMI-8226 it was 69.4%; with DU-145, 114%; with CAKI-1 it was 98.4%; in the data set on NCI-H322M it was 103%; in the data set on HCT-116 it was 92%. In addition, the growth at 10 µM stood at 90.1% in the data set with A549, 103% with SK-OV-3, 105% in the data set on Hs-578T and 123% in the data set on TK-10. Further, in the data set on Rattus norvegicus [2], the inhibition in vivo at 280 µmol/kg is 67%. For the same compound, the UI with Rattus norvegicus [3] worked out at 5.71.

Take `COc1cc(-c2nnc(SC/C(=N/O)c3ccccc3)n2-c2ccccc2)cc(OC)c1OC`: the growth at 10 µM is 74.8% in the data set with SR; 73.6% in the data set with RPMI-8226; 123% in the data set on DU-145; 79% in the data set with CAKI-1; 104% with NCI-H322M; 92.7% in the data set with HCT-116. Moreover, the growth at 10 µM came out at 93.1% in the data set on SF-295; 94.7% with A549; 110% with SK-OV-3; 103% with Hs-578T; 116% in the data set on TK-10. For the same compound, the inhibition in vivo at 280 µmol/kg with Rattus norvegicus [2] is 64%. Besides, the UI in the data set on Rattus norvegicus [3] amounted to 5.52.

Turning to `C=CCn1c(SC/C(=N\O)c2ccccc2)nnc1-c1ccc(OC)c(OC)c1`, the growth at 10 µM in the data set on SR came to 109%; in the data set with RPMI-8226, 83.7%; with DU-145 it was 114%; with CAKI-1, 90%; in the data set on NCI-H322M, 96.6%; in the data set with HCT-116, 112%. Also, the growth at 10 µM was determined as 104% in the data set on SF-295; 98.1% in the data set on A549; 110% with SK-OV-3; 97.3% in the data set with Hs-578T; 112% with TK-10. Besides, the inhibition in vivo at 280 µmol/kg in the data set with Rattus norvegicus [2] was determined as 58%. Further, in the data set on Rattus norvegicus [3], the UI is 1.82.

On to `CCn1c(SC/C(=N/O)c2ccccc2)nnc1-c1ccccc1`, for which the growth at 10 µM in the data set with SR is 94.8%; in the data set on RPMI-8226, 89.7%; in the data set with DU-145 it was 107%; in the data set on CAKI-1 it was 89%; in the data set with HCT-116 it was 101%; with SF-295, 109%. The growth at 10 µM in the data set with A549 came out at 101%; in the data set with SK-OV-3, 89.7%; in the data set on Hs-578T, 101%. In addition, the inhibition in vivo at 280 µmol/kg with Rattus norvegicus [2] is 72%. Further, the UI with Rattus norvegicus [3] turned out to be 1.78.

Values taken from ChEMBL document CHEMBL2390929, “New nitric oxide donating 1,2,4-triazole/oxime hybrids: synthesis, investigation of anti-inflammatory, ulceroginic liability and antiproliferative activities” (Bioorg Med Chem, 2013).
